In ChEMBL document CHEMBL2406978, “A novel one-pot synthesis and preliminary biological activity evaluation of cis-restricted polyhydroxy stilbenes incorporating protocatechuic acid and cinnamic acid fragments” (2013):
Active and inactive are the calls of the source. The rule behind the calls is not given here.

Tests used:
Fusarium graminearum [1] = assay: […] activity against Fusarium graminearum ATCC 24373 at 50 ug/ml after 24 hrs by agar well diffusion method relative to control; type: functional; conditions: ATCC 24373, 24 h
[2] = tested on: Radical scavenging activity; assay: Antioxidant activity assessed as DPPH free radical scavenging activity at 3.3 uM measured every 10 mins; type: functional
Method in brief: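 Compound in methanol (0.5 mL) was added to 0.5 mL of 100 µM DPPH• stock solution, with a final compound level of 3.3 µM and DPPH•/substrate molar ratio 15 (radical in excess). Absorbance at 518 nm was read every 10 min until equilibrium. Methanol served as blank and caffeic acid as reference.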

Aspergillus flavus = assay: […] activity against Aspergillus flavus IMI 052104 at 50 ug/ml after 24 hrs by agar well diffusion method relative to control; type: functional; conditions: IMI 052104, 24 h
Bacillus spizizenii [3] = assay: Antibacterial activity against Bacillus subtilis ATCC 6633 at 50 ug/ml after 24 hrs by agar well diffusion method relative to amikacin; type: functional; conditions: ATCC 6633, 24 h
Method in brief: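 Agar well diffusion on dried overlays of each test strain. Wells of 7 mm received 100 µL of sample at 0.5 mg/mL in DMSO, with DMSO wells as negative control. Positive controls were an amikacin 30 µg disc for bacteria and 100 µL nystatin 10000 IU/mL for C. albicans. Plates were held 60 min at 4 °C for diffusion, then incubated 24 h at 30 or 37 °C. Inhibition zones were measured in mm, in triplicate, and growth inhibition was expressed relative to the positive control.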

Candida albicans = assay: […] activity against Candida albicans ATCC 10231 at 50 ug/ml after 24 hrs by agar well diffusion method relative to nystatine; type: functional; conditions: ATCC 10231, 24 h
Aspergillus niger = assay: […] activity against Aspergillus niger A3 at 50 ug/ml after 24 hrs by agar well diffusion method relative to control; type: functional; conditions: A3, 24 h
[4] = target: T1, Tyrosinase (Agaricus bisporus) (UniProt O42713); assay: Inhibition of mushroom tyrosinase using L-tyrosine as substrate at 23 uM after 30 mins by spectrophotometric analysis
T1 sequence (whole entry): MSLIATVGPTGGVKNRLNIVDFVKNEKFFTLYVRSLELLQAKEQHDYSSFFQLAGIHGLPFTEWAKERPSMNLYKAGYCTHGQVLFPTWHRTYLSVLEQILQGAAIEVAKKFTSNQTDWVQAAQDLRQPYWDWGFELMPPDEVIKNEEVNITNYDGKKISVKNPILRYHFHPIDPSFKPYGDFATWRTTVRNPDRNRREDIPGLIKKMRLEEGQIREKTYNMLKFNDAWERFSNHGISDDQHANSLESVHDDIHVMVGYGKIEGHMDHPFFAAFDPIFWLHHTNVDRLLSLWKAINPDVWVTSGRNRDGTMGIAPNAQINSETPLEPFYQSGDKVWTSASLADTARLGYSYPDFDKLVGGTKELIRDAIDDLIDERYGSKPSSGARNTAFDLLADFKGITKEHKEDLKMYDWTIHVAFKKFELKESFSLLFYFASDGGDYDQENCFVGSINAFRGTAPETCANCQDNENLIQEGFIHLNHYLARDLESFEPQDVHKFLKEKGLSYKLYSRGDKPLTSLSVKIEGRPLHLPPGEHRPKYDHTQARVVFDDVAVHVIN
Method in brief: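 Modified dopachrome method with L-tyrosine substrate, in 3 mL total: 1.0 mL 0.1 M phosphate buffer pH 6.8, 1.0 mL 1.5 mM tyrosine, 0.35 mL 0.2 mM inhibitor stock in DMSO, 0.35 mL water, and 0.30 mL mushroom tyrosinase at 192 U/mL. Reference used DMSO in place of inhibitor. Incubated 37 °C for 30 min, read at 475 nm; activity % = B/A × 100 (sample/reference absorbance).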

Escherichia coli = assay: Antibacterial activity against Escherichia coli ATCC 25922 at 50 ug/ml after 24 hrs by agar well diffusion method; type: functional, organism-based
Bacillus spizizenii [5] = assay: Antibacterial activity against Bacillus subtilis ATCC 6633 at 50 ug/ml after 24 hrs by agar well diffusion method; type: functional
Pseudomonas aeruginosa = assay: Antibacterial activity against Pseudomonas aeruginosa ATCC 10145 at 50 ug/ml after 24 hrs by agar well diffusion method; type: functional, organism-based
Staphylococcus aureus = assay: Antibacterial activity against Staphylococcus aureus ATCC 25923 at 50 ug/ml after 24 hrs by agar well diffusion method; type: functional, organism-based
Fusarium graminearum [6] = assay: […] activity against Fusarium graminearum ATCC 24373 at 0.17 umol/ml after 24 hrs by agar well diffusion method relative to control; type: functional, organism-based

| Compound | inhibition at 50 µg/mL (Fusarium graminearum [1]) [%] | Activity [2] | inhibition at 50 µg/mL (Aspergillus flavus) [%] | inhibition at 50 µg/mL (Bacillus spizizenii [3]) [%] | inhibition at 50 µg/mL (Candida albicans) [%] | inhibition at 50 µg/mL (Aspergillus niger) [%] | inhibition [4] | inhibition (Escherichia coli) | inhibition (Bacillus spizizenii [5]) | inhibition (Pseudomonas aeruginosa) | inhibition (Staphylococcus aureus) | inhibition (Fusarium graminearum [6]) |
| --- | --- | --- | --- | --- | --- | --- | --- | --- | --- | --- | --- | --- |
| COc1cc(C(=O)O)c(/C(=C\c2cc(C(C)(C)C)c(O)c(C(C)(C)C)c2)C(=O)O)cc1OC | 70 | 18% | 48 | 44 | 48 | 44 | Active | – | – | – | – | – |
| O=C(O)/C(=C/c1ccc(O)cc1)c1cc(O)c(O)cc1C(=O)O | 72 | Active | 42 | – | 34 | 38 | Active | inactive | inactive | inactive | inactive | – |
| O=C(O)/C(=C/c1ccccc1)c1cc(O)c(O)cc1C(=O)O | 89 | Active | 43 | – | 40 | 34 | Active | inactive | inactive | inactive | inactive | Active |
| Oc1ccc(O)cc1 | – | – | – | – | – | – | Active | – | – | – | – | – |
| O=C(O)c1ccc(O)c(O)c1 [PROTOCATECHUIC ACID] | 76 | Active | 9 | – | – | 40 | Active | – | – | – | – | – |
| O=C(O)/C=C/c1ccc(O)c(O)c1 [CAFFEIC ACID] | 63 | Active | 16 | – | – | 35 | Active | – | – | – | – | – |
| O=C(O)/C(=C/c1cc(O)c(O)c(O)c1)c1cc(O)c(O)cc1C(=O)O | 71 | Active | 42 | – | 40 | 37 | Active | inactive | inactive | inactive | inactive | – |
| O=C(O)/C(=C/c1ccc(O)c(O)c1)c1cc(O)c(O)cc1C(=O)O | 72 | Active | 42 | – | 45 | 37 | Active | inactive | inactive | inactive | inactive | – |
| CC(C)(C)c1cc(/C=C(/C(=O)O)c2cc(O)c(O)cc2C(=O)O)cc(C(C)(C)C)c1O | 76 | Active | 52 | – | 40 | 44 | Active | inactive | inactive | inactive | inactive | – |
